Measurements published in ChEMBL document CHEMBL2417545, “6-methoxy-7-benzofuranoxy and 6-methoxy-7-indolyloxy analogues of 2-[2-(2,6-Dimethoxyphenoxy)ethyl]aminomethyl-1,4-benzodioxane (WB4101):1 discovery of a potent and selective α1D-adrenoceptor antagonist” (J Med Chem, 2013).

How the values were obtained:
[1] = target: T1, Alpha-1D adrenergic receptor (Homo sapiens, UniProt P25100); assay: Displacement of [3H]prazosin from human alpha-1D adrenoreceptor expressed in CHO cells after 30 mins; assay type: cell-based
T1 sequence (P25100 whole entry): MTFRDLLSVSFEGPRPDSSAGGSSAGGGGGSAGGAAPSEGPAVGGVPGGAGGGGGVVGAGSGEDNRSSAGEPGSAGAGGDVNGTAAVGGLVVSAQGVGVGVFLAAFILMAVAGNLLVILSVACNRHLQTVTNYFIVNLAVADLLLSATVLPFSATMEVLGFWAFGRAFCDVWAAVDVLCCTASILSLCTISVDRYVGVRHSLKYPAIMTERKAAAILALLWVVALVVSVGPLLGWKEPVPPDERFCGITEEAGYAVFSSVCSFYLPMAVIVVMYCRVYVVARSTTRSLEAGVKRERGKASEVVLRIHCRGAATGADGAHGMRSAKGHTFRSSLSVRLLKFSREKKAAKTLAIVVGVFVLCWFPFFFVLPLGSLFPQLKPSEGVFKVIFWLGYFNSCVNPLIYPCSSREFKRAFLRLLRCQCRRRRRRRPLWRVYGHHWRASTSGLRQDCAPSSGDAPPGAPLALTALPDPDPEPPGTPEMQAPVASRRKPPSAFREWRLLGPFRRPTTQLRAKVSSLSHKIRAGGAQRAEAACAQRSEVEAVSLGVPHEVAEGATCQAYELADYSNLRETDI
Method in brief: (§1)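 Membranes from CHO cells expressing each α₁-AR subtype, incubated 30 min at 25 °C in 50 mM Tris HCl pH 7.7 with 10 μM pargyline and 0.1% ascorbic acid, plus 0.5 nM [³H]prazosin and varying test compound concentrations. Nonspecific binding was defined with 1 μM prazosin.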

[2] = target: T2, Alpha-1A adrenergic receptor (Homo sapiens, UniProt P35348); assay: Displacement of [3H]prazosin from human alpha-1A adrenoreceptor expressed in CHO cells after 30 mins; assay type: cell-based; method in brief: as §1
T2 sequence (P35348 whole entry): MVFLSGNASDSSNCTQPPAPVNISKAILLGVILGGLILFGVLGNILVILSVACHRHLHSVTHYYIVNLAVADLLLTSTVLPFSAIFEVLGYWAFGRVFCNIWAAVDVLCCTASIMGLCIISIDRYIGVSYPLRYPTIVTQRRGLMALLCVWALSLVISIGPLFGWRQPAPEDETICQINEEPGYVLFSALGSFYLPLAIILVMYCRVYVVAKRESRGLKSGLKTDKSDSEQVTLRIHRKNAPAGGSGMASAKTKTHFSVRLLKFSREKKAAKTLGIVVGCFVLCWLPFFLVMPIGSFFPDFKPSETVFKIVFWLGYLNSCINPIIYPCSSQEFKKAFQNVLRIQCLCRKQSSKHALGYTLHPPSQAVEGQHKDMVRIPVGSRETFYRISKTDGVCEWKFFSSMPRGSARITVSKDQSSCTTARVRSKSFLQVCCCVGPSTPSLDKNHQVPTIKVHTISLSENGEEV

[3] = target: T3, 5-hydroxytryptamine receptor 1A (Rattus norvegicus, UniProt P19327); assay: Displacement of [3H]-8-OHDPAT from 5-HT1A receptor in rat hippocampal membranes after 30 mins; assay type: cell membranes, Hippocampus, Membrane
T3 sequence (P19327 whole entry): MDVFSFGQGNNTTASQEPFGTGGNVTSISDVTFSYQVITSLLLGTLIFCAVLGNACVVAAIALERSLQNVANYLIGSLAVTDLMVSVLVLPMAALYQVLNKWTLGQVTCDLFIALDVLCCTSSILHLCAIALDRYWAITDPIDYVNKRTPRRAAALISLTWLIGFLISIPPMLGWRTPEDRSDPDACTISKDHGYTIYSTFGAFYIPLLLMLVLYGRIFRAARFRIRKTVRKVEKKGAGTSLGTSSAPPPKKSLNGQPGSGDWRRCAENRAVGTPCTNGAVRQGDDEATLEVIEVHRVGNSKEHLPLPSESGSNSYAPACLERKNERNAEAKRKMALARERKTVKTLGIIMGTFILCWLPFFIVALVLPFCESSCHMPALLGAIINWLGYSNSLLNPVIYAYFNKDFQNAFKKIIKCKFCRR

[4] = target: T4, Alpha-1B adrenergic receptor (Homo sapiens, UniProt P35368); assay: Displacement of [3H]prazosin from human alpha-1B adrenoreceptor expressed in CHO cells after 30 mins; assay type: cell-based; method in brief: as §1
T4 sequence (P35368 whole entry): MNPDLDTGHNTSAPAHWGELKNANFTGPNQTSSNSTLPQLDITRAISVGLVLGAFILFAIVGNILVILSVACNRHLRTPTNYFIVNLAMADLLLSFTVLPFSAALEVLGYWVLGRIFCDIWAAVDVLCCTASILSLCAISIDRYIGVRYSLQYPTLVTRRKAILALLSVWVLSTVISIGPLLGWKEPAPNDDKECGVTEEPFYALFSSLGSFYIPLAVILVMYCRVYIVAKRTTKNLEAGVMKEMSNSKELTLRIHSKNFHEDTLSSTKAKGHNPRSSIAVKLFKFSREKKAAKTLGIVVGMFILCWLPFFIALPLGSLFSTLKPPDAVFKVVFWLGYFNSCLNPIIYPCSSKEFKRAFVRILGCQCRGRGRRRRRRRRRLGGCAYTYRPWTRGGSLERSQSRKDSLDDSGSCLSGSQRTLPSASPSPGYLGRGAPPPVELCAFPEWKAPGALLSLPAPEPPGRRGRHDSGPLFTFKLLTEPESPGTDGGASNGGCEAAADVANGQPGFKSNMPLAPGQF

| Ki [1] [nM] | Ki [2] [nM] | Ki [3] [nM] | Ki [4] [nM] | Compound |
| --- | --- | --- | --- | --- |
| 18.2 | 17 | 162 | 162 | COc1ccc2c(c1OCCNC[C@@H]1COc3ccccc3O1)OCC2 |
| 83.2 | 31.6 | 219 | 372 | COc1ccc2c(c1OCCNC[C@@H]1COc3ccccc3O1)NCC2 |
| 18.2 | 9.12 | 11 | 126 | COc1ccc2ccoc2c1OCCNC[C@@H]1COc2ccccc2O1 |
| 1350 | 437 | 1700 | 1910 | COc1ccc2cc[nH]c2c1OCCNC[C@@H]1COc2ccccc2O1 |
